Screens (PubChem BioAssay)
IMP-1 inh – blocks Pseudomonas aeruginosa IMP-1 metallo-beta-lactamase; purified IMP-1, nitrocefin hydrolysis, epi-absorbance fluorescence; 0.45% of 290,000 active; inhibition, % at 5.6 µM;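 active = inhibition above the mean plus 3 SD of all compounds in the same screening run, cut at about 4.5% in these data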;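 note: 0% = IMP-1 with DMSO and 100% = DMSO wells lacking enzyme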
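Assay system: purified recombinant IMP-1 beta-lactamase. Input: IMP-1 0.2 nM before substrate addition. Buffer or medium: Zinc- and detergent-supplemented HEPES buffer, pH 7.1. Schedule: 25 °C, 15 min preincubation, 25 min reaction. Signal: Epi-absorbance fluorescence, 480 nm excitation, 530 nm emission. Evaluation: percent inhibition from optical density relative to buffer-blank wells.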
HCV NS3 hel inh – inhibitors of Hepatitis C virus NS3 helicase. inhibition, % at 10.9 µM. 0.56% of 290,000 active. NS3 helicase DNA unwinding, Cy5 molecular beacon fluorescence;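 active = inhibition above the mean of all tested compounds plus 3 SD, set per campaign, cut at about 35% in these data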;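 note: 0% = DMSO wells and 100% = thioflavine S control wells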
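test system = hepatitis C virus NS3 helicase domain fragment enzyme | reagent = annealed dual-labelled DNA beacon duplex, ATP-started | times = 1 h at 25 °C | detection = Cy5 fluorescence, 0 and 60 min reads | read-out basis = percent inhibition from t60/t0 fluorescence ratio | control set = DMSO and thioflavine S | replication = one well per compound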
VIM-2 inh – inhibitors of Pseudomonas aeruginosa VIM-2 metallo-beta-lactamase; purified VIM-2, nitrocefin hydrolysis, epi-absorbance fluorescence; inhibition, % at 5.6 µM; AID 1527; 0.89% of 290,000 active;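 active = inhibition above the mean of all tested compounds plus 3 SD, cutoff set per screening run, cut at about 7.5% in these data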;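 note: red hydrolysis product quenches plate fluorescence so inhibitors raise well fluorescence; 0% = enzyme with DMSO and 100% = DMSO without enzyme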
DNA FID counter-1 – fluorescent intercalator displacement, NS3 helicase counter-screen; DNA fluorescent intercalator displacement, fluorescence; inhibition, % at 7.9 µM; 0.17% of 290,000 active;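 note: 0% = vehicle and 100% = reference compound; higher means more ethidium bromide displaced from hairpin DNA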
SUMO HTRF inh – inhibitors of human SUMOylation (UBC9); HTRF SUMOylation assay, SAE1/SAE2 + UBC9, in vitro; inhibition, % at 35 µM; 0.36% of 290,000 active; in the data active = inhibition above about 50%, passing the limit was not always enough
Target sequence (P63279 whole entry, looked up): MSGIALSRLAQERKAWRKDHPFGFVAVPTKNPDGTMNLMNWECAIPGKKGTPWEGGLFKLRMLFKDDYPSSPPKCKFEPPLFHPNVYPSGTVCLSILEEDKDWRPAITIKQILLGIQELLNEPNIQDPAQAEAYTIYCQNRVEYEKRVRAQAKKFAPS
NS3 hel confirm – confirmation of Hepatitis C virus NS3 helicase inhibitors; shares compounds with HCV NS3 hel inh; NS3 helicase DNA unwinding, Cy5 molecular beacon fluorescence; inhibition, % at 10.9 µM; 31% of 1,600 active; AID 1943;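 active = inhibition above the mean of all tested compounds plus 3 SD, cutoff set per campaign, cut at about 36% in these data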
DNA FID counter-2 – intercalator displacement, NS3 helicase counter-screen. DNA fluorescent intercalator displacement, fluorescence. shares compounds with HCV NS3 hel inh. inhibition, % at 7.9 µM. 4% of 1,600 active;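 note: 0% = vehicle and 100% = reference compound; higher means more displacement of ethidium bromide from the DNA hairpin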
DNA FID DR – DNA intercalator displacement in dose response; shares compounds with HCV NS3 hel inh; fluorescent intercalator displacement from DNA, fluorescence; IC50, µM; 120 tested, under 10 active; AID 2172; call rule not given here
The depositor's hits bear a star. This is a sample that favours compounds with a hit; in the whole collection about 2.1% have one here. Cut-off read from the data, not from the text of the source, unless noted: active = inhibition above about 37%; inactive = the rest.

How did Cc1ccc2c(nc3s/c(=C\c4ccc(-c5ccccc5C(=O)O)o4)c(=O)n32)c1C do in these assays?
IMP-1 inh: 2; HCV NS3 hel inh: 44*; VIM-2 inh: 1; DNA FID counter-1: 15; SUMO HTRF inh: 29; NS3 hel confirm: 65*; DNA FID counter-2: 50*

Results for Cc1cc(C(=O)CN2C(=O)NC(C)(c3ccccc3)C2=O)c(C)n1CC1CCCO1 (stereo not given) ?
IMP-1 inh: -4; HCV NS3 hel inh: 12; VIM-2 inh: -3; DNA FID counter-1: -13; SUMO HTRF inh: -2

What do the screens show for `CCOc1ccc(-n2c(C)cc(/C=C3/C(=N)N4C(=NC3=O)SN=C4S(C)(=O)=O)c2C)cc1`?
IMP-1 inh: -1; HCV NS3 hel inh: 38*; VIM-2 inh: -3; DNA FID counter-1: -34; SUMO HTRF inh: 22; NS3 hel confirm: 84*; DNA FID counter-2: -9

How did Cc1ccc2nc(N3C(=O)C(O)=C(C(=O)c4ccc(C)o4)C3c3cccc(O)c3)sc2c1 (stereo not given) do in these assays?
IMP-1 inh: -2; HCV NS3 hel inh: 44*; VIM-2 inh: -5; DNA FID counter-1: -11; SUMO HTRF inh: 15; NS3 hel confirm: 106*; DNA FID counter-2: 4

What do the screens show for `CCn1cc(CNC(=O)c2ccc(Cl)c([N+](=O)[O-])c2)c(C)n1`?
IMP-1 inh: 0; HCV NS3 hel inh: 36*; VIM-2 inh: 0; DNA FID counter-1: -7; SUMO HTRF inh: 1; NS3 hel confirm: -13; DNA FID counter-2: 1

How did CCCc1ccc(-c2cc(NC(=O)CSc3nnc(N)s3)n(-c3ccccc3)n2)cc1 do in these assays?
IMP-1 inh: -4; HCV NS3 hel inh: 4; VIM-2 inh: -3; DNA FID counter-1: -20; SUMO HTRF inh: -17

How did COc1ccc(C2/C(=C(\O)c3ccc4c(c3)OCCO4)C(=O)C(=O)N2CCCn2ccnc2)cc1 (stereo not given) do in these assays?
IMP-1 inh: 2; HCV NS3 hel inh: 7; VIM-2 inh: -1; DNA FID counter-1: -9; SUMO HTRF inh: 2

How did CC(C)CNC(=O)COC(=O)c1c2c(nc3ccccc13)/C(=C/c1cccs1)CC2 do in these assays?
IMP-1 inh: 6.7*; HCV NS3 hel inh: 74*; VIM-2 inh: 4; DNA FID counter-1: -15; SUMO HTRF inh: 23; NS3 hel confirm: -8; DNA FID counter-2: -9

Results for O=C(c1ccco1)N(CCC(c1ccccc1)c1ccco1)Cc1ccccc1 (stereo not given) ?
IMP-1 inh: -2; HCV NS3 hel inh: 50*; VIM-2 inh: -4; DNA FID counter-1: -45; SUMO HTRF inh: 28; NS3 hel confirm: 21; DNA FID counter-2: -20

What do the screens show for `Cc1ccc(NC(=O)c2ccc3c(=O)n4c(nc3c2)CCCCC4)cc1F`?
IMP-1 inh: -2; HCV NS3 hel inh: 9; VIM-2 inh: 1; DNA FID counter-1: -20; SUMO HTRF inh: 2

What do the screens show for `Cn1cccc1CC(=O)NNC(=S)Nc1ccccc1Cl`?
IMP-1 inh: -3; HCV NS3 hel inh: 46*; VIM-2 inh: -5; DNA FID counter-1: -17; SUMO HTRF inh: -12; NS3 hel confirm: -9; DNA FID counter-2: 13

How did O=C(CSc1ccc(F)cc1)Nc1ccc2c(c1)C(=O)NC2=O do in these assays?
IMP-1 inh: -2; HCV NS3 hel inh: 1; VIM-2 inh: 0; DNA FID counter-1: 4; SUMO HTRF inh: -1

How did Cc1cc(Nc2ccc3c(c2)OCCO3)c2ccccc2n1 do in these assays?
IMP-1 inh: -3; HCV NS3 hel inh: -1; VIM-2 inh: 1; DNA FID counter-1: 2; SUMO HTRF inh: 17

What do the screens show for `CCS(=O)(=O)c1ccc(N=Nc2ccc(O)c3ncccc23)c(OC)c1`?
IMP-1 inh: -5; HCV NS3 hel inh: -9; VIM-2 inh: -2; DNA FID counter-1: -4; SUMO HTRF inh: -69

How did C[C@@H](CSc1ccccc1)CN1CC[C@H](NC(=O)OCc2ccccc2)CCC1=O do in these assays?
IMP-1 inh: -5; HCV NS3 hel inh: -40; VIM-2 inh: -2; DNA FID counter-1: -52; SUMO HTRF inh: 1

How did CCN(C(=S)NCCOC)c1cccc2ccccc12 do in these assays?
IMP-1 inh: -2; HCV NS3 hel inh: 44*; VIM-2 inh: -4; DNA FID counter-1: -15; SUMO HTRF inh: -4; NS3 hel confirm: 1; DNA FID counter-2: -31

What do the screens show for `Cc1ccc(C(C(=O)NCC2CCCO2)N(C(=O)c2snc(C(N)=O)c2N)c2ccccc2F)o1` (stereo not given)?
IMP-1 inh: -3; HCV NS3 hel inh: 24; VIM-2 inh: -2; DNA FID counter-1: -40; SUMO HTRF inh: 12

What do the screens show for `CC(C)Nc1nc(Cl)nc(N(C#N)CN2C(=O)c3ccccc3C2=O)n1`?
IMP-1 inh: -3; HCV NS3 hel inh: 8; VIM-2 inh: -4; DNA FID counter-1: -2; SUMO HTRF inh: 0

What do the screens show for `C(=C\c1ccco1)/c1ccc2ccccc2n1`?
IMP-1 inh: 1; HCV NS3 hel inh: 42*; VIM-2 inh: 3; DNA FID counter-1: -11; SUMO HTRF inh: 39; NS3 hel confirm: 6; DNA FID counter-2: 7

How did CC(C)=CC(=O)OCc1csc(CC(=O)Nc2ccccc2C)n1 do in these assays?
IMP-1 inh: -1; HCV NS3 hel inh: 1; VIM-2 inh: -1; DNA FID counter-1: -26; SUMO HTRF inh: 12

How did CCOC(=O)CC(=O)CSc1nc(-c2ccc3c(c2)OCO3)cc(C(F)(F)F)c1C#N do in these assays?
IMP-1 inh: -2; HCV NS3 hel inh: 37*; VIM-2 inh: 1; DNA FID counter-1: -7; SUMO HTRF inh: -12; NS3 hel confirm: -2; DNA FID counter-2: 1

Results for COc1ccc(CCN2C(=O)CSC2c2ccc(F)cc2)cc1 (stereo not given) ?
IMP-1 inh: -1; HCV NS3 hel inh: -7; VIM-2 inh: -1; DNA FID counter-1: -22; SUMO HTRF inh: -7

What do the screens show for `O=C(Oc1ccc(NC(=O)c2cc3c(cc2Br)OCO3)cc1)c1ccccc1`?
IMP-1 inh: -1; HCV NS3 hel inh: 25; VIM-2 inh: 0; DNA FID counter-1: -17; SUMO HTRF inh: 30; NS3 hel confirm: -10; DNA FID counter-2: -6

How did COc1ccccc1N=Nc1ccc(O)c2ncccc12 do in these assays?
IMP-1 inh: -6; HCV NS3 hel inh: 41*; VIM-2 inh: -2; DNA FID counter-1: -19; SUMO HTRF inh: -27; NS3 hel confirm: -19; DNA FID counter-2: 3

Results for CN(C)C(=O)c1cc(C(=O)c2ccc(C(F)(F)F)cc2)c[nH]1 ?
IMP-1 inh: 0; HCV NS3 hel inh: -6; VIM-2 inh: 2; DNA FID counter-1: -13; SUMO HTRF inh: 9
